Compound activity from PubChem BioAssay.
STAT3 act: activators of IL-6 induced STAT3 signaling | AID 871 | activation (% of control), % at 5.6 µM | 190,000 compounds, 0.91% hits | U3A cells, IL-6 STAT3-luciferase reporter, luminescence; 100% = signal with IL-6 EC80 alone;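 active = activation above the screen-wide mean of compound activation plus 3 SD, cut at about 130% in these data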;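 note: 0% = background luminescence of wells with medium and substrate only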
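Material: STAT3-luciferase reporter U3A cells; Probe or stimulus: IL-6 (33 ng/mL); Incubation: compound pre-incubation 1 h before IL-6, then 6 h stimulation at 37 °C; Technique: luminescence from STAT3-driven luciferase reporter; Evaluation: % activation versus median of IL-6-stimulated wells; Controls: IL-6-only high control.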
FXIa inh 1536: factor XIa (human) inhibition; 220,000 compounds, 0.14% hits; purified FXIa, Boc-Glu-Ala-Arg-AMC fluorogenic substrate; P03951; inhibition, % at 5 µM; AID 798;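 active = inhibition of at least 40%; inactive = inhibition below 40%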;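 note: fluorescence of freed AMC excited at 355 nm; 0% = enzyme without compound and 100% = no enzyme blank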
FXIIa inh: inhibitors of human coagulation factor XIIa | P00748 | purified FXIIa, Boc-QGR-AMC fluorogenic substrate, 2 h | inhibition, % at 5 µM | 220,000 compounds, 0.3% hits; in the data active = inhibition above about 40%;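 note: 0% = enzyme with no compound and 100% = blank without enzyme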
thrombin 1536: blocks human thrombin protease activity | P00734 | alpha-thrombin, Boc-VPR-AMC fluorogenic substrate cleavage | inhibition, % at 5 µM | 220,000 compounds, 0.26% hits;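 active = inhibition at or above 40%; inactive = inhibition below 40%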;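 note: 0% = enzyme with no compound and 100% = wells without enzyme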
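System – human alpha-thrombin protein · Reagent – Boc-VPR-AMC substrate, 15 µM final · Compound – 5 µM single dose in 0.2% DMSO · Schedule – reaction at room temperature · Technique – AMC fluorescence at 355 nm excitation and 460 nm emission · Read-out basis – % inhibition relative to enzyme controls and enzyme-free blanks · Control set – no-compound enzyme wells and no-enzyme blanks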
KLK5 inh: kallikrein 5 (human) inhibition; 210,000 compounds, 0.59% hits; AID 873; inhibition, % at 5 µM; Q9Y337; recombinant hK5, fluorogenic AMC substrate cleavage;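 active = inhibition of 40% or more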;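 note: 0% = enzyme controls without compound and 100% = no-enzyme blanks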
AHR act: activators of human aryl hydrocarbon receptor; 320,000 compounds, 2.5% hits; activation, % at 5 µM; AHR-responsive luciferase reporter cells, luminescence; AID 2796; in the data active = activation above about 47%;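 note: 0% = vehicle wells and 100% = reference agonist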
AHR act confirm: confirmation of human aryl hydrocarbon receptor activators; 2,300 compounds, 87% hits; shares compounds with AHR act; human cells, AHR-responsive luciferase reporter, luminescence; activation, % at 9 µM; in the data active = activation above about 49%;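 note: HepG2 hepatoma cells carrying a DRE-driven firefly luciferase reporter; 0% = vehicle wells and 100% = reference agonist wells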
PXR act counter: activates human PXR in AHR activator counter-screen | shares compounds with AHR act | 2,300 compounds, 88% hits | cell-based PXR reporter, luciferase luminescence | activation, % at 11.6 µM | AID 434939; in the data active = activation above about 11%;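 note: human hepatoma DPX-2 cells expressing full-length human PXR; 0% = DMSO and 100% = reference agonist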
Target sequence (O75469 whole entry, looked up): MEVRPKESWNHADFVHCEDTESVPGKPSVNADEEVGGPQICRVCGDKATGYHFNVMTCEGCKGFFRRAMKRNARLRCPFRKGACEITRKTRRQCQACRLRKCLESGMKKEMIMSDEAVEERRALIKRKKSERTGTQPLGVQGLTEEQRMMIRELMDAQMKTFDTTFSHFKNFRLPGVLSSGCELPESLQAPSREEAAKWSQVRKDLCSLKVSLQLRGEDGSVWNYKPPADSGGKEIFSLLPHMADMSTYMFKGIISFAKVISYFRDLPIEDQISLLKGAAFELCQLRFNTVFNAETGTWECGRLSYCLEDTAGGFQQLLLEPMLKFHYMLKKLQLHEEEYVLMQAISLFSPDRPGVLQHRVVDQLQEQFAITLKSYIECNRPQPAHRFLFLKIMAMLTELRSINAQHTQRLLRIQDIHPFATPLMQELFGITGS
* marks the source's active call; other numbers are inactive results; x = no result shown. Sampled rows, rich in hits. Any-hit rate of the full collection: about 3.5%.

SMILES	STAT3 act	FXIa inh 1536	FXIIa inh	thrombin 1536	KLK5 inh	AHR act	AHR act confirm	PXR act counter
Clc1ccc(C2=Nc3cc(Cl)ccc3OC2)cc1	106	3	9	4	-5	104*	129*	6
Cc1ccc(C)c2sc(NC(=O)C3CC3)nc12	x	x	x	x	x	92*	121*	x
CC(=O)n1cc([C@H]2C=C(C(=O)NCc3ccccc3)O[C@@H](OCCCCO)C2)c2ccccc21	x	-6	7	-7	1	87*	106*	61*
CCOc1ccc(N=C(NN)c2ccc3ccccc3n2)cc1	104	-4	1	-14	-9	108*	110*	19*
N#CCNc1ccc([N+](=O)[O-])cc1C#N	x	6	23	2	6	6	x	x
Cc1ccc(S(=O)(=O)N(CCCN2CCCC2=O)Cc2cc3c(C)ccc(C)c3[nH]c2=O)cc1	96	-7	5	-4	20	-1	x	x
COc1ccccc1N=CC1=C(O)CC(c2ccccc2)CC1=O (stereo unspecified)	99	4	1	-2	6	100*	94*	13*
O=C(CN1C(=O)NC2(CCCC2)C1=O)NCc1ccc(Cl)cc1	x	x	x	x	x	-1	x	x
Cc1ccc(N=N/C(=C\O)C(=O)c2ccncc2)cc1	117	-13	17	2	10	9	x	x
Fc1ccc2nc(Nc3nc4cc5c(cc4s3)OCCO5)sc2c1	97	-5	-11	-14	-126	103*	52*	-6
Nc1nc(Nc2ccc(Cl)cc2)nc(NCCO)c1[N+](=O)[O-]	x	3	13	0	3	111*	193*	25*
O=C1NC[C@@H](c2ccccc2)OC(=O)[C@@H](Cc2ccc(F)cc2)CC/C=C/C[C@@H]1CC(=O)N(CCO)Cc1ccccc1	x	x	x	x	x	1	x	x
CC(=O)c1sc(Nc2cccc3ccccc23)nc1C	x	x	x	x	x	7	x	x
CC1(C)CC(=O)C2=C(C1)c1c(ccc3ccccc13)NC2c1ccc(Br)o1 (stereo unspecified)	93	3	-16	-4	-46	22	x	x
CN(C)S(=O)(=O)Oc1ccc(Cl)cc1C(=O)Nc1ccc(F)cc1F	88	1	10	-1	14	81*	81*	191*
S=C1NC(c2ccccc2)=CC(c2ccccc2)N1 (stereo unspecified)	104	-3	8	-8	-1	2	x	x
CC1CCCC(NC(=O)CSc2nnc(C(F)(F)F)n2C)C1C (stereo unspecified)	x	x	x	x	x	-2	x	x
COc1ccc(NC(=O)COC(=O)CCOc2ccccc2C)cc1Cl	x	x	x	x	x	-1	x	x
CC(=O)Nc1ccc(NC(=O)C(C)OC(=O)c2cccc(S(=O)(=O)N3CCCCCC3)c2)cc1 (stereo unspecified)	x	x	x	x	x	1	x	x
O=C(O)c1cccc(-c2ccc(/C=N/NC(=O)c3cccnc3)o2)c1	111	6	5	-7	11	11	x	x
Cc1ccc2c(c1)c1c3n2CCN(C(=O)CCl)C3CCC1 (stereo unspecified)	x	x	x	x	x	113*	98*	17*
CCN1CCSc2ccc(C(=O)NCc3cc(Br)ccc3OC)cc21	x	x	x	x	x	15	x	x
O=c1c2ccccc2ncn1-c1ccc(Cl)cc1	x	12	7	2	4	112*	115*	10
COc1cccc(Nc2nc(-c3cccnc3)cs2)c1	x	x	x	x	x	108*	127*	13*
CCN(C(=O)c1cc2c(C)nc3ccccc3c2o1)c1cc(Cl)ccc1OC	x	-1	3	-4	-2	-1	x	x
SMILES	STAT3 act	FXIa inh 1536	FXIIa inh	thrombin 1536	KLK5 inh	AHR act	AHR act confirm	PXR act counter
CN(C)c1ccc(C(=O)OCC#CCSc2nnc(-c3cccc4ccccc34)o2)cc1	x	x	x	x	x	-1	x	x
Cc1ccc2nc(N/N=C/c3ccco3)cc(C)c2c1	103	-3	5	-9	-2	121*	177*	23*
c1ccc(Nc2nc(-c3cccs3)cs2)nc1	95	-1	4	-6	-26	117*	155*	23*
Nc1c(Cl)cc(-c2csc(NCCc3nc4cc(Cl)c(Cl)cc4n3CCCO)n2)cc1Cl	x	x	x	x	x	131*	113*	82*
Cc1ccc(O)c(NC(=O)c2cccc(NC(=O)c3ccco3)c2)c1	112	3	8	-3	-8	104*	129*	21*
O=C(NCC(c1ccco1)N1CCc2ccccc2C1)C(=O)Nc1ccc(F)cc1F (stereo unspecified)	x	x	x	x	x	3	x	x
O=C(Nc1cc(Cl)ccc1Cl)c1ccc(-c2ccccc2)cc1	116	23	27	2	-14	87*	90*	29*
Cc1c(=O)n(OCc2ccccc2)c2ccccc2[n+]1[O-]	89	13	19	12	-2	177*	201*	47*
COc1ccccc1-c1nnc(C2CCN(S(=O)(=O)c3ccccc3[N+](=O)[O-])CC2)o1	x	x	x	x	x	22	x	x
CC1(C)CC(=O)C=C(c2ccc(-c3ccccc3)cc2)C1	x	x	x	x	x	0	x	x
O=C(COc1cccnc1[N+](=O)[O-])c1c[nH]c2ccccc12	x	1	8	-5	0	87*	108*	16*
COc1cc(/C=N/NC(=O)c2cccc(NC(=O)c3ccccc3)c2)ccc1O	x	x	x	x	x	100*	88*	x
N#Cc1ccccc1NC(=O)COc1ccccc1C(=O)Nc1ccccc1	x	x	x	x	x	93*	95*	41*
Cc1cc(C)nc(Nc2cccc3ccccc23)n1	x	x	x	x	x	131*	109*	19*
Cc1csc(NC(=O)CCCSc2nc3ccccc3s2)n1	110	-10	-9	1	5	11	x	x
CCc1nc(NCCCn2ccnc2)c2oc3ccccc3c2n1	117	2	13	5	17	109*	114*	41*
CCn1nnnc1SCC(=O)Nc1nc2ccccc2s1	96	-1	10	-7	3	86*	61*	42*
COc1ccc(-c2[nH]ncc2/C=N\NS(=O)(=O)c2ccccc2)cc1OC	102	-1	-4	-1	-24	92*	33	24*
CCN(CC(=O)Nc1ccc2c(c1)OCCO2)C(=O)/C=C/c1cccc(Br)c1	x	x	x	x	x	2	x	x
